Assays:
[1] = […] plasma clearance in rat at 1 mg/kg, iv; assay type: ADME, organism-based; details: read-out: CL free (converted)
Method in brief: (§1)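 Rat pharmacokinetics: iv dose 1 mg/kg; po dose 1 or 2 mg/kg depending on compound. AUC taken over 0–8 h. Unbound parameters calculated using plasma free fraction.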

[2] = Volume of distribution at steady state in rat at 1 mg/kg, iv or 1 mg/kg, po; assay type: ADME, organism-based; details: in vivo, read-out: Vdss; method in brief: as §1
[3] = Cmax in rat at 1 mg/kg, iv or 1 mg/kg, po; assay type: ADME, organism-based; details: in vivo; method in brief: as §1
[4] = biological target: T1, Transient receptor potential cation channel subfamily V member 3 (Homo sapiens) (UniProt Q8NET8); experiment: Antagonist activity at human TRPV3 expressed in recombinant HEK293 cells assessed as free plasma level adjusted concentration for inhibition of 2-APB induced calcium flux by FLIPR analysis; assay type: cell-based
T1 sequence (whole entry): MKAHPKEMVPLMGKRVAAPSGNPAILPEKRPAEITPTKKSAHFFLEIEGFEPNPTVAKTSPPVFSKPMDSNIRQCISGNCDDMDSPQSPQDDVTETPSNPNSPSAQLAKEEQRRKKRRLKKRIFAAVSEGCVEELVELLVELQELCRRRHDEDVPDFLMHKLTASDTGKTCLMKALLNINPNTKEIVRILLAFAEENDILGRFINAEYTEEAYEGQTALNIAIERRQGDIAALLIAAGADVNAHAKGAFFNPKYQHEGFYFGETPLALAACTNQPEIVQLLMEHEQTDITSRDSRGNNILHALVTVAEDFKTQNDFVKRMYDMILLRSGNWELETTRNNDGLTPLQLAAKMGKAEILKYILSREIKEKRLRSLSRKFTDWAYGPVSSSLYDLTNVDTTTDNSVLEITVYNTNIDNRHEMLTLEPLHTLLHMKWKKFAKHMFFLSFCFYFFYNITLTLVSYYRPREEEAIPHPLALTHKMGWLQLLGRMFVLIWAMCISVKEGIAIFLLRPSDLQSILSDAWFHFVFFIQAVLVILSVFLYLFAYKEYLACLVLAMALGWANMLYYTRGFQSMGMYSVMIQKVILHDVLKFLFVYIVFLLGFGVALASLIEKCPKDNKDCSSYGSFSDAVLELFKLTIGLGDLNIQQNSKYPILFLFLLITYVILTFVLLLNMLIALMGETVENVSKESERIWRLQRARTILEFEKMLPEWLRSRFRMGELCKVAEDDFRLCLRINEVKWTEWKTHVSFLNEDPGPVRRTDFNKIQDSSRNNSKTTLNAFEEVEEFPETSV
Method in brief: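 FLIPR Kb from the 2-APB (60 µM final) Ca2+ flux assay in human TRPV3 HEK293 cells, converted to an unbound value using the measured free fraction in plasma.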

[5] = Fraction unbound in human plasma; assay type: ADME, cell-free
Rattus norvegicus [6] = experiment: Unbound AUC(0 to 8 hrs) in rat at 1 mg/kg, po; assay type: ADME, organism-based; details: in vivo; method in brief: as §1
Liver microsome [7] = experiment: Unbound intrinsic clearance in human liver microsomes after 5 hrs by LC-MS/MS analysis; assay type: ADME
Method in brief: (§2)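 Microsomal stability run in an automated high-throughput plate format. Intrinsic clearance corrected for nonspecific microsomal binding using measured unbound fraction (fu,mic), reported as unbound Clint in L/h/kg.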

[8] = Total plasma clearance in rat at 1 mg/kg, iv; assay type: ADME, organism-based; method in brief: as §1
Liver microsome [9] = experiment: Unbound intrinsic clearance in rat liver microsomes after 5 hrs by LC-MS/MS analysis; assay type: ADME; method in brief: as §2
[10] = Half life in rat at 1 mg/kg, iv; assay type: ADME, organism-based; details: in vivo; method in brief: as §1
[11] = Oral bioavailability in rat at 1 mg/kg; assay type: ADME, organism-based; details: in vivo; method in brief: as §1
[12] = AUC(0 to 8 hrs) in rat at 1 mg/kg, po; assay type: ADME, organism-based; design: time < 6 hr, dose 1 mg/kg, route oral; details: in vivo; method in brief: as §1
[13] = biological target: T1, Transient receptor potential cation channel subfamily V member 3 (Homo sapiens); experiment: Antagonist activity at human TRPV3 expressed in recombinant HEK293 cells assessed as inhibition of 2-APB induced calcium flux by FLIPR analysis; assay type: cell-based
Method in brief: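 HEK293 cells stably expressing human TRPV3 (I25V variant), plated the day before in DMEM + 10% FBS at 37 °C, 5% CO2. Calcium 4 dye loaded in Ca/Mg-free HEPES D-PBS pH 7.4 for 1–2 h at room temperature. Compound dilutions added with 3 min baseline, then 2-APB at 60 µM final; Ca2+ flux read 3 min on FLIPR. Kb from at least duplicates, averaged across independent runs.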

Rattus norvegicus [14] = species: Rattus norvegicus; experiment: Cardiotoxicity in rat assessed as increase in mean arterial pressure; assay type: toxicity, organism-based, Artery; details: in vivo
Rattus norvegicus [15] = species: Rattus norvegicus; experiment: Cardiotoxicity in rat assessed as increase in cardiac contractility at plasma concentration of 4.7 ug/ml; assay type: toxicity, organism-based
[16] = biological target: T2, Nuclear receptor subfamily 1 group I member 2 (Homo sapiens, UniProt O75469); experiment: Activation of human PXR; assay type: ADME; details: for Activity: human
T2 sequence (O75469 whole entry): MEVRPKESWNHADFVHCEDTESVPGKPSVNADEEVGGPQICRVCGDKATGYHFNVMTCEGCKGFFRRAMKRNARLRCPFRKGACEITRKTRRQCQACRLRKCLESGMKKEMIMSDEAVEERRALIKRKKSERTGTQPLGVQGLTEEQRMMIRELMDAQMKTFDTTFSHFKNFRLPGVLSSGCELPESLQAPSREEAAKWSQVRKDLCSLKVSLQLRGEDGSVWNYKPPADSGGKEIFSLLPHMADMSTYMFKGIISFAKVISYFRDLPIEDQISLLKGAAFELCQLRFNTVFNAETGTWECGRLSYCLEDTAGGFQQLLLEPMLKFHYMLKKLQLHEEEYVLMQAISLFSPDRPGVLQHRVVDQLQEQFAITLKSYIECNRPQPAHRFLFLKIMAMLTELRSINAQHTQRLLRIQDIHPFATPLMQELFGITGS

Plasma = experiment: Plasma concentration in rat; assay type: ADME, cell-free

SMILES	clearance [1] [L/h/kg]	Vd [2] [L/kg]	Cmax [3] [µg/mL]	Kb [4] [µM]	fraction unbound [5]	fAUC (Rattus norvegicus [6]) [µg·h/mL]	CL free (Liver microsome [7]) [L/h/kg]	clearance [8] [L/h/kg]	CL free (Liver microsome [9]) [L/h/kg]	half-life [10] [h]	bioavailability [11] [%]	AUC(0-t) at 6 h [12] [µg·h/mL]	Kb [13] [µM]	Activity (Rattus norvegicus [14])	Activity (Rattus norvegicus [15])	Activity [16]	Cp (Plasma) [µg/mL]	EC50 [16] [µM]
C[C@]1(c2ccc(OC(F)(F)F)cc2)C[C@](O)(c2ccccn2)CO1 (single isomer, unassigned)	17.6	3.2	0.13	12	0.06	0.03	7	0.6	10	3.8	56	0.93	0.42					
C[C@]1(O)C[C@](c2cccc(C(F)(F)F)c2)([C@H](O)c2ccccn2)C1							2		4				1.55	Non-toxic	Non-toxic	Not Active		
O[C@H](c1ccccn1)C1(c2ccc(OC(F)(F)F)cc2)CC(F)(F)C1							11		12				0.04	16%	29%		4.7	5.7
O[C@H](c1ccccn1)[C@]1(c2ccc(C(F)(F)F)cc2)C[C@@H](O)C1							2		3				1.87	Non-toxic	Non-toxic	Not Active		
C[C@]1(O)C[C@](c2ccc(OC(F)(F)F)cc2)([C@H](O)c2ccccn2)C1							3		6				1.51	Non-toxic	Non-toxic	Not Active		
C[C@]1(O)C[C@@](c2ccc(OC(F)(F)F)cc2)([C@H](O)c2ccccn2)C1							4		8				0.33	Non-toxic	Non-toxic	Not Active		
C[C@]1(O)C[C@](c2ccnc(C(F)(F)F)c2)([C@H](O)c2ccccn2)C1							4		5				0.5	Non-toxic	Non-toxic	Not Active		
O[C@H](c1ccccn1)[C@]1(c2ccnc(C(F)(F)F)c2)C[C@@H](O)C1							5		12				0.53	Non-toxic	Non-toxic	Not Active		
C[C@]1(O)C[C@](c2cccc(OC(F)(F)F)c2)([C@H](O)c2ccccn2)C1							7		3				1.31	Non-toxic	Non-toxic	Not Active		
O[C@H](c1ccccn1)[C@]1(c2cc(C(F)(F)F)ccn2)C[C@@H](O)C1							2		3				0.32	Non-toxic	Non-toxic	Not Active		
C[C@]1(O)C[C@@](c2cc(C(F)(F)F)ccn2)([C@H](O)c2ccccn2)C1							2		7				0.73	Non-toxic	Non-toxic	Not Active		
C[C@]1(O)C[C@](c2ccc(C(F)(F)F)cc2)([C@H](O)c2ccccn2)C1							2		6				4.79	Non-toxic	Non-toxic	Not Active		
O[C@H](c1ccccn1)[C@]1(c2ccc(C(F)(F)F)cc2)C[C@H](O)C1							3		3				2.24	Non-toxic	Non-toxic	Not Active		
O[C@H](c1ccccn1)[C@]1(c2cccc(C(F)(F)F)c2)C[C@H](O)C1							8		11				0.09	Non-toxic	Non-toxic	Not Active		
O[C@H](c1ccccn1)[C@]1(c2cccc(C(F)(F)F)c2)C[C@@H](O)C1							3		6				0.21	Non-toxic	Non-toxic	Not Active		
C[C@]1(O)C[C@](c2cc(C(F)(F)F)ccn2)([C@@H](O)c2ccccn2)C1							2		6				> 9.1	Non-toxic	Non-toxic	Not Active		
O[C@H](c1ccccn1)[C@]1(c2cccc(OC(F)(F)F)c2)C[C@@H](O)C1							7		13				0.08	Non-toxic	Non-toxic	Not Active		
C[C@]1(O)C[C@@](c2ccc(C(F)(F)F)cc2)([C@H](O)c2ccccn2)C1							3		9				0.84	Non-toxic	Non-toxic	Not Active		
